Measurements from different studies.
Observed: cell growth or viability

CC(C)(C)CC(C)(C)Nc1c(-c2cccnc2)nc2ncccn12  viability (MDA-MB-231; MTT; 25 µM; 48 h): 85.2%
Cc1cn([C@@H]2C[C@H](O)[C@@H](CNC(=O)Nc3ccc(-c4ccccc4)cc3)O2)c(=O)[nH]c1=O  CC50 (MRC5): > 50 µM
COc1cc2ccc(=O)oc2cc1OC  IC50 (MRC5; MTT; 24 h): > 100 µM
CC1(C)OC[C@@]2(C)[C@H]3CC[C@@H]4CN(Cc5cccs5)[C@@H](C5=CCOC5=O)C[C@H]4[C@]3(C)CC[C@H]2O1  cell death (MRC5; ATP luminescence; 25 µM; 72 h): -0.9%
COc1cc(OC)c2c(=O)cc(-c3ccccc3)oc2c1-c1c(OC)cc(OC)c2c(=O)cc(-c3ccccc3)oc12  CC50 (HS27; MTT; 24 h): > 200 µM
CC(C)(C)CC(C)(C)Nc1c(-c2ccccc2)nc2ncccn12  viability (MDA-MB-231; MTT; 25 µM; 48 h): 58.2%
COc1cc(C)cc2oc(-c3ccccc3)cc(=O)c12  CC50 (HS27; MTT; 24 h): > 200 µM
C[C@]1(CO)[C@H]2CC[C@@H]3CN(Cc4cccs4)[C@@H](C4=CCOC4=O)C[C@H]3[C@]2(C)CC[C@H]1O  cell death (MRC5; ATP luminescence; 25 µM; 72 h): -7.4%
COc1cc(OC)c2c(=O)cc(-c3ccc(N(C)C)cc3)oc2c1-c1c(OC)cc(OC)c2c(=O)cc(-c3ccc(N(C)C)cc3)oc12  CC50 (HS27; MTT; 24 h): > 200 µM
CC(=O)OC[C@@]1(C)[C@H]2CC[C@@H]3CN(C(C)C)[C@@H](C4=CCOC4=O)C[C@H]3[C@]2(C)CC[C@H]1OC(C)=O  cell death (MRC5; ATP luminescence; 25 µM; 72 h): -2.1%
CC(C)(C)CC(C)(C)Nc1c(-c2cccc(C#N)c2)nc2ncccn12  viability (MDA-MB-231; MTT; 25 µM; 48 h): 75.8%
COc1cc(OC)c2c(=O)cc(-c3ccc(C(F)(F)F)cc3)oc2c1  CC50 (HS27; MTT; 24 h): > 200 µM
